Measurements published in ChEMBL document CHEMBL4049422, “Discovery of Novel Indazole Derivatives as Orally Available β3-Adrenergic Receptor Agonists Lacking Off-Target-Based Cardiovascular Side Effects” (J Med Chem, 2017).
pEC50: −log10 of the molar value. Converted amounts (≈) assume the structure as drawn.

Experiments:
[1] = target: T1, Alpha-1A adrenergic receptor (Homo sapiens, UniProt P35348); experiment: Agonist activity at recombinant human alpha1A adrenergic receptor expressed in HEK293 cells assessed as intercellular Ca mobilization by Fura-2AM dye-based fluorescence assay; assay type: cell-based
T1 sequence (P35348 whole entry): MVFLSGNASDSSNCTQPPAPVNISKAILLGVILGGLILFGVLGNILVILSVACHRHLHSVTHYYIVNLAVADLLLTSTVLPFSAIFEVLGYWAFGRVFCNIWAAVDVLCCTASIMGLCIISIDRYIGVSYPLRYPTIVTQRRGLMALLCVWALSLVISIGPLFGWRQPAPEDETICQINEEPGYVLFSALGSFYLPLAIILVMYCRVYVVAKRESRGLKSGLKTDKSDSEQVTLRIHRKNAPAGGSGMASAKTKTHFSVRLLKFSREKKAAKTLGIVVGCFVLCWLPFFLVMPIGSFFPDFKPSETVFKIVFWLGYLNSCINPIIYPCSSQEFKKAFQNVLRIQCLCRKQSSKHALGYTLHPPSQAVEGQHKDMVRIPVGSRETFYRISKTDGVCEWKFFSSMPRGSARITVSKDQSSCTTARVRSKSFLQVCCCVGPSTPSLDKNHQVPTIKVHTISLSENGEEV

[2] = Intrinsic clearance in human liver microsomes at 1 uM in presence of NADPH by LC-MS/MS analysis; assay type: ADME, microsome
In short: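 Pooled mixed-gender human liver microsomes (0.5 mg/mL) in 100 mM potassium phosphate pH 7.4 with NADPH-regenerating mix plus UDP-GA, test compound 1 µM, 15 min at 37 °C. Acetonitrile stop, LC-MS/MS. k from the remaining fraction. CLint,u is scaled with 48.8 mg protein/g liver and 25.7 g liver/kg, and corrected by fu from equilibrium dialysis (1 µM, 0.5 mg/mL, 6 h, 37 °C).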

[3] = Intrinsic clearance in Sprague-Dawley rat liver microsomes at 0.5 uM in presence of NADPH by LC-MS/MS analysis; assay type: ADME, microsome
In short: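 Pooled male Sprague-Dawley rat liver microsomes (0.5 mg/mL final) in 100 mM Tris-HCl pH 7.4 with NADPH-regenerating mix plus UDP-GA, test compound 0.5 µM, 20 min at 37 °C. Acetonitrile stop, LC-MS/MS. CLint,u is scaled with 44.8 mg protein/g liver and 40.0 g liver/kg, and corrected by fu from ultracentrifugation (160,000g, 16 h, 37 °C).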

[4] = Solubility of the compound at pH 6.8 buffer solution after 18 hrs by HPLC analysis; assay type: physicochemical
[5] = AUC in Sprague-Dawley rat at 5 mg/kg, po by LC-MS/MS analysis; assay type: ADME, organism-based; conditions: in vivo
In short: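 Male Sprague-Dawley rats (n = 2 or 3) dosed orally at 5 mg/kg in saline or water (5 mL/kg). Blood taken from the subclavian vein at 0.5, 1, 2, 4, 6 and 8 h; plasma separated by centrifugation, stored at -20 °C, and drug levels measured by LC-MS/MS. Values are mean ± SD (n = 3) or the average of two experiments.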

[6] = target: T2, CYP2B6 (Homo sapiens, UniProt P20813); experiment: Inhibition of CYP2B6 (unknown origin) at 10 uM relative to control; assay type: ADME
T2 sequence (P20813 whole entry): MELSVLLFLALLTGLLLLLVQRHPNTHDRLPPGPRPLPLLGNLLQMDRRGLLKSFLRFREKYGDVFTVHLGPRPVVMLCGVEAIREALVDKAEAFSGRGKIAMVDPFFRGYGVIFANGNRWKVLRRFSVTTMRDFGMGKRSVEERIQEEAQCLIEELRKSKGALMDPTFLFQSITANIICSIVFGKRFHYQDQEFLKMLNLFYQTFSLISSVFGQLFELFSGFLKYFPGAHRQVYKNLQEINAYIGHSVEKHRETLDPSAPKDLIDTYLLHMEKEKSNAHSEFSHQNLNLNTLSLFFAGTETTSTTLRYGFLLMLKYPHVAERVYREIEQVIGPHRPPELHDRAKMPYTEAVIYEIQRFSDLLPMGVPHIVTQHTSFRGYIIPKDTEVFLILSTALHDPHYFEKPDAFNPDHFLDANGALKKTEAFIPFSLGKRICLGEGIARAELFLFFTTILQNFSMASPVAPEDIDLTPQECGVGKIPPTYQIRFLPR

[7] = target: T3, CYP2C8 (Homo sapiens, UniProt P10632); experiment: Inhibition of CYP2C8 (unknown origin) at 10 uM relative to control; assay type: ADME
T3 sequence (P10632 whole entry): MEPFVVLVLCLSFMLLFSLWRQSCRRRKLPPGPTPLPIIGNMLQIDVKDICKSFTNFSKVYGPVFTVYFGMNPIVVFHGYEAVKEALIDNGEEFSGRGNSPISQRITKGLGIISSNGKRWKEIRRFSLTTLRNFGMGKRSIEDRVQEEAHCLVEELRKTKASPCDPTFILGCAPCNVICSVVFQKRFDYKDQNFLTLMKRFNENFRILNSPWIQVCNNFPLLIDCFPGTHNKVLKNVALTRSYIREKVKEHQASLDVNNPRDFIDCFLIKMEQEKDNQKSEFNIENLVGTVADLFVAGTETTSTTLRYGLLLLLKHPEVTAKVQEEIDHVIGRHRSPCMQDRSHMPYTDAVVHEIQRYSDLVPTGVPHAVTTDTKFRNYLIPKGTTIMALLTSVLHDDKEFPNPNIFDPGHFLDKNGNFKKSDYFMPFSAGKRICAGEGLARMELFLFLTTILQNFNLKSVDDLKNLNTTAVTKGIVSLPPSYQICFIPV

[8] = target: CYP3A4 (Homo sapiens, UniProt P08684); experiment: Inhibition of CYP3A4 (unknown origin) at 10 uM relative to control; assay type: ADME
[9] = system: Rattus norvegicus; experiment: Cardiotoxicity in Sprague-Dawley rat assessed as decrease in mean blood pressure at 3 mg/kg, iv after 30 mins (reference value: 5.4 +/- 1.9%); assay type: toxicity, organism-based; design: scale not given: the % may be the effect or the level left; conditions: in vivo, 0.5 h
[10] = target: T4, Alpha-1B adrenergic receptor (Homo sapiens, UniProt P35368); experiment: Agonist activity at recombinant human alpha1B adrenergic receptor expressed in HEK293 cells after 6 hrs by NFAT-luciferase reporter gene assay; assay type: cell-based
T4 sequence (P35368 whole entry): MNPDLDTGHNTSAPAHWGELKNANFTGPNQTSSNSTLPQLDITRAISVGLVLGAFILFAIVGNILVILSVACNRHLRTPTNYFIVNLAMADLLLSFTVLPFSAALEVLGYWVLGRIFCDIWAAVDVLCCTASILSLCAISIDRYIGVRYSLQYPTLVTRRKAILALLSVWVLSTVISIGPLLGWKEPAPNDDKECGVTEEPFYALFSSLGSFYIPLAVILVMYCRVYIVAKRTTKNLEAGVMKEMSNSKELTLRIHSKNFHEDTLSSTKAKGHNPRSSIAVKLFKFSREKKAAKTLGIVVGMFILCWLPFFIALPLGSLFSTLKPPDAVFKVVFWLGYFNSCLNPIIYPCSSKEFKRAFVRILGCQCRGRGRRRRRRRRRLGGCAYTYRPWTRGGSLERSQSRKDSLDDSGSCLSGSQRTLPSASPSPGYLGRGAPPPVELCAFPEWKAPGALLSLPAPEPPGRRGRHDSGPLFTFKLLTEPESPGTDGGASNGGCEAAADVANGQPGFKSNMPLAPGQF

CYP3A4, sequence (P08684 whole entry): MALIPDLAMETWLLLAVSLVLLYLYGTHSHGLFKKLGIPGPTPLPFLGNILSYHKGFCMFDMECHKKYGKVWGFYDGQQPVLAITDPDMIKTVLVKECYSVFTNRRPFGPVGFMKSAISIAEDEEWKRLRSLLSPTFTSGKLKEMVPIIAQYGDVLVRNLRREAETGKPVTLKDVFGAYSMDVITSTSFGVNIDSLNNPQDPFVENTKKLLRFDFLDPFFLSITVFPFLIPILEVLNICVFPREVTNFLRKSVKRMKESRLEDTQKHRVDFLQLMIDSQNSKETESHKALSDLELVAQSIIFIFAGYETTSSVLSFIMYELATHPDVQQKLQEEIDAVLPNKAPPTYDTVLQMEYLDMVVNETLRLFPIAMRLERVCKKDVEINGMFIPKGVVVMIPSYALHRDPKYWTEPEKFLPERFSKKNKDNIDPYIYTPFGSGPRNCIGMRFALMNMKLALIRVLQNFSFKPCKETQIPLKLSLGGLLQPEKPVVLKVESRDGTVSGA

Structure (SMILES): Cc1n[nH]c2cc(OCCNC[C@H](O)c3cccc(NS(=O)(=O)C4CCC4)c3)ccc12
- pEC50 [1]: < 5.00
- CLint scaled at 1 µM [2]: 57 mL/min/kg
- CLint scaled at 0.5 µM [3]: 52 mL/min/kg
- solubility at 18 h [4]: 278 µM (≈ 124 µg/mL)
- AUC [5]: 312 ng·h/mL
- inhibition at 10 µM [6]: < 34%
- inhibition at 10 µM [7]: < 34%
- inhibition at 10 µM [8]: < 34%
- Activity [9]: 12.9%
- pEC50 [10]: < 5.00
